Test results as given in PMC2909692 (Nuclear medicine and biology, 2010).
Several values for one entry are separate records, joined by “and”; a condition that tells them apart may be missing. Identical values can stand only once. Like-named read-outs stand apart in the source and are kept apart here.

Experiments:
[1] = target: VMAT2 (Rattus norvegicus, UniProt Q01827); test: small animal PET imaging with [18F]AV-133 in 6-OHDA unilateral lesioned rats; type: in vivo
Method in brief: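 Male Sprague Dawley rats with a unilateral left 6-OHDA lesion passed an apomorphine rotation check (0.05 mg/kg s.c., day 21). Under 1.5-2.5% isoflurane, each received [18F]AV-133 (50-57 MBq) by tail vein and was imaged dynamically for 4 hrs (5 min frames, then 15 min frames). ROI analysis on reconstructed images gave % change = ((R striatum − cerebellum) − (L striatum − cerebellum))/(R striatum − cerebellum) × 100.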

[2] = target: T1, SERT (Rattus norvegicus, UniProt P31652); test: quantitative in vitro autoradiography with [18F]FPBM on rat brain sections; type: binding; conditions: n = 3
Method in brief: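 Coronal 20 μm cryostat sections from left-lesioned (6-OHDA) male Sprague Dawley rat brains were preincubated for 20 min at room temperature in 50 mM Tris/120 mM NaCl, pH 7.4, then dried. They were incubated for 1 hr at room temperature in that buffer containing [18F]FPBM (166-178 Bq/μL), rinsed cold 2 × 45 min, and exposed to film for 24 hrs with calibration standards. % change = ((R − cerebellum) − (L − cerebellum))/(R − cerebellum) × 100, averaged over rostral-striatum sections.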

[3] = target: T1, SERT; type: in vivo
Method in brief: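 Rats under 1.5-2.5% isoflurane were scanned on a Philips Mosaic animal PET after tail-vein [18F]FPBM (37-51 MBq lesioned; 43-57 MBq normal controls). Dynamic acquisition ran 4 hrs: 5-min frames for 2 hrs, then 15-min frames. Lesioned rats were apomorphine-screened (0.05 mg/kg s.c.) and rescanned 7-20 days later. ROI time-activity points were summed per region; left-striatum change = ((R−CB)−(L−CB))/(R−CB)×100.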

[4] = normal rats, ref [23]-[25], cited from earlier work
[5] = target: T1, SERT; test: regional brain biodistribution of [18F]FPBM in PCA-treated and control rats; type: in vivo; conditions: 60 min, n = 6
Method in brief: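 Male Sprague Dawley rats (12, split into two groups) received PCA 5 mg/kg i.p. or saline daily for 2 consecutive days. Six days later they were given [18F]FPBM i.v. and killed under isoflurane 60 min post-injection. Radioactivity distribution was measured in brain regions only, not peripheral organs.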

[6] = target: serotonin transporter (SERT); conditions: read-out: Ki (affinity); in vitro binding assays; ref [23]-[25]; cited from earlier work
[7] = target: dopamine transporter (DAT) (Rattus norvegicus, UniProt P23977); test: quantitative in vitro autoradiography with [125I]IPT on rat brain sections; type: binding
Method in brief: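 Brains from lesioned rats were frozen in OCT, and 20 μm coronal cryosections were desiccated 2 hrs at 4 °C, then stored at −70 °C. Sections were preincubated 20 min at room temperature in 50 mM Na2HPO4/0.32 M sucrose pH 7.4, then incubated 2 hrs with [125I]IPT (13-19 Bq/μL). Rinses: cold buffer 2 × 30 min, then cold water. Film exposure was 24 hrs with 125I homogenate standards (0.04-1.48 kBq/mg). Change = ((R−CB)−(L−CB))/(R−CB)×100, averaged over sections.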

T1 sequence (P31652 whole entry): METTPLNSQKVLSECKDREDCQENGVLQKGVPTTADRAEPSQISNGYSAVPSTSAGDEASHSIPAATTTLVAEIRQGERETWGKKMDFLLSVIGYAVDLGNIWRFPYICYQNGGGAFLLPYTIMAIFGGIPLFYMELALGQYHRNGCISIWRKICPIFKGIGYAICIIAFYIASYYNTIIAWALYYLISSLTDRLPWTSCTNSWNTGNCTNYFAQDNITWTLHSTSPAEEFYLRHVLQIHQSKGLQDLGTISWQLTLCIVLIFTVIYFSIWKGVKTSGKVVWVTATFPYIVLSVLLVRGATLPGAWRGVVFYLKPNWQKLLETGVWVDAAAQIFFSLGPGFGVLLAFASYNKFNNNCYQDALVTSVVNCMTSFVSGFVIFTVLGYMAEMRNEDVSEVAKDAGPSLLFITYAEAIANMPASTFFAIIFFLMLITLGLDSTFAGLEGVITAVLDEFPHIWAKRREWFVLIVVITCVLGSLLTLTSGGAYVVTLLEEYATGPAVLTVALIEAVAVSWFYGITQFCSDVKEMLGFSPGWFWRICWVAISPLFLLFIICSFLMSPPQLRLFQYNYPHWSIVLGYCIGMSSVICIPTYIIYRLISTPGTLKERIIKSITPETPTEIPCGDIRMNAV
Chain of VMAT2 (Q01827 whole entry): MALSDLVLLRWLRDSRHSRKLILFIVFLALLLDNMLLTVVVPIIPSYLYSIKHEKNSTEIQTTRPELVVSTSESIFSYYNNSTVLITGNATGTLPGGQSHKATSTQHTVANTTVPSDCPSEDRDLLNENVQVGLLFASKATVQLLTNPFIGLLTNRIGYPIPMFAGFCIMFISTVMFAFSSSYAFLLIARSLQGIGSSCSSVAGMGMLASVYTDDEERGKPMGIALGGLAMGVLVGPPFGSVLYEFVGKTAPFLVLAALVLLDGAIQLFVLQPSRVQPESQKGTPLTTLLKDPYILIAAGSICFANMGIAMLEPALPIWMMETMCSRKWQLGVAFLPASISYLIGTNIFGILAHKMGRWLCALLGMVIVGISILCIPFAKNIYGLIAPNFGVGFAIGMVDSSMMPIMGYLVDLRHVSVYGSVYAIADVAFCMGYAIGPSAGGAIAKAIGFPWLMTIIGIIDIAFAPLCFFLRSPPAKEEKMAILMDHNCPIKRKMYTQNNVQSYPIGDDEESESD
Chain of dopamine transporter (DAT) (P23977 whole entry): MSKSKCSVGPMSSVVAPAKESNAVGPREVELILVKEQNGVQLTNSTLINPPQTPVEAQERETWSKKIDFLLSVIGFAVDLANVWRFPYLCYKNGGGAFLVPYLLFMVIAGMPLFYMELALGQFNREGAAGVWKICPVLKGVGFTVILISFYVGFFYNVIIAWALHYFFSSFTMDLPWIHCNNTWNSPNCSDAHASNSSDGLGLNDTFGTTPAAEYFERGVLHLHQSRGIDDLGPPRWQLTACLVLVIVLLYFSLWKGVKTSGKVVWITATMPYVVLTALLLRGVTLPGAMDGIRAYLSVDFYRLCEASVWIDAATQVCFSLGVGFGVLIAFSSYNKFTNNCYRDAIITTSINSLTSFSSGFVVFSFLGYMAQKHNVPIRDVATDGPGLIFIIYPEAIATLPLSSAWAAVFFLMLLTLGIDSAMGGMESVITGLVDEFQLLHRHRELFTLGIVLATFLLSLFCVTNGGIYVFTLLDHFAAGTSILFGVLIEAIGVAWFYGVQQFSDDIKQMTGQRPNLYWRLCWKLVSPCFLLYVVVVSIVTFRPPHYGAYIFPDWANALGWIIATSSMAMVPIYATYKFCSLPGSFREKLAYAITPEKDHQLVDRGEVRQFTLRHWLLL

COc1cc2c(cc1OCCCF)CCN1CC(CC(C)C)C(O)CC21 (single isomer, unassigned; (+)) [[^18F]AV-133, (+)-2-Hydroxy-3-isobutyl-9-(3-fluoropropoxy)-10-methoxy-1,2,3,4,6,7-hexahydro-11bH-benzo[a]quinolizine]
percent binding change in the left striatum (PET) ([1]; 6-OHDA lesioned rat #1, n = 1): −87%
percent binding change in the left striatum (PET) ([1]; 6-OHDA lesioned rat #2, n = 1): −72%
percent binding change in the left striatum (PET) ([1]; 6-OHDA lesioned rat #3, n = 1): −91%

CN(C)Cc1cc(OCCC[18F])ccc1Sc1ccccc1N [[^18F]FPBM, 2-(2′-((dimethylamino)methyl)-4′-(3-[^18F]-fluoropropoxy)phenylthio)benzenamine]
averaged percent binding reduction of the left rostral striatum brain sections (in vitro autoradiography) ([2]; 6-OHDA lesioned rat #1, rostral striatum sections): −5.9%
averaged percent binding reduction of the left rostral striatum brain sections (in vitro autoradiography) ([2]; 6-OHDA lesioned rat #2, rostral striatum sections): +2.3%
averaged percent binding reduction of the left rostral striatum brain sections (in vitro autoradiography) ([2]; 6-OHDA lesioned rat #3, rostral striatum sections): −37.3%
percent binding change in the left striatum (PET), individual scans ([3]; 6-OHDA lesioned rat #1, 10 days between scans): −12% and −10%
average percent binding change in the left striatum (PET) ([3]; 6-OHDA lesioned rat #1, n = 2 scans): −11%
percent binding change in the left striatum (PET), individual scans ([3]; 6-OHDA lesioned rat #2, 20 days between scans): −1% and −7%
average percent binding change in the left striatum (PET) ([3]; 6-OHDA lesioned rat #2, n = 2 scans): −4%
percent binding change in the left striatum (PET), individual scans ([3]; 6-OHDA lesioned rat #3, 7 days between scans): −42% and −44%
average percent binding change in the left striatum (PET) ([3]; 6-OHDA lesioned rat #3, n = 2 scans): −43%
percent binding change in the left striatum (PET), individual rats ([3]; normal control rats, individual values): +4.5% and −3.5%
average percent binding change in the left striatum (PET) ([3]; normal control rats, n = 2 separate rats, left vs right striatum): +0.5%
brain uptake ([4]; 2 min post-injection): 0.99 % dose/g
target to non-target ratio ([4]; 120 min post-injection): 7.7
ratio vs. CB ± SD, cerebellum ([5]; PCA-treated rats): 1.00 ± 0.34
ratio vs. CB ± SD, cortex ([5]; PCA-treated rats): 1.93 ± 0.58
ratio vs. CB ± SD, hippocampus ([5]; PCA-treated rats): 2.29 ± 0.56
ratio vs. CB ± SD, hypothalamus ([5]; PCA-treated rats): 3.87 ± 0.88
ratio vs. CB ± SD, remainder ([5]; PCA-treated rats): 2.27 ± 0.53
ratio vs. CB ± SD, striatum ([5]; PCA-treated rats): 2.90 ± 1.00
ratio vs. CB ± SD, cerebellum ([5]; control rats): 1.00 ± 0.33
ratio vs. CB ± SD, cortex ([5]; control rats): 3.39 ± 1.28
ratio vs. CB ± SD, hippocampus ([5]; control rats): 3.09 ± 1.10
ratio vs. CB ± SD, hypothalamus ([5]; control rats): 4.61 ± 1.44
ratio vs. CB ± SD, remainder ([5]; control rats): 3.12 ± 1.12
ratio vs. CB ± SD, striatum ([5]; control rats): 3.70 ± 1.21
Ki [6]: 0.38 nM

COC(=O)C1C(c2ccc(Cl)cc2)CC2CCC1N2CC=C[125I] (stereo not drawn) [[^125I]IPT, N-(3′-[^125I]-iodopropen-2′-yl)-2-beta-carbomethoxy-3-beta-(4-chlorophenyl) tropane]
percent change in binding in the left striatum (in vitro autoradiography) ([7]; 6-OHDA lesioned rat #1): −66%
percent change in binding in the left striatum (in vitro autoradiography) ([7]; 6-OHDA lesioned rat #2): −56%
percent change in binding in the left striatum (in vitro autoradiography) ([7]; 6-OHDA lesioned rat #3): −81%
